# ChEMBL document CHEMBL1649139, “A novel gene, erm(41), confers inducible macrolide resistance to clinical isolates of Mycobacterium abscessus but is absent from Mycobacterium chelonae” (2009)
# Legend:
# Format in all cases: functional
# [1] = tested on: Mycolicibacterium smegmatis; assay: Antimicrobial activity against Mycobacterium smegmatis transformed with erm allele Mycobacterium abscessus isolate MC720 by broth microdilution method
# [2] = tested on: Mycobacteroides abscessus; assay: Antimicrobial activity against Mycobacterium abscessus isolate MC719 at day 7 preincubated with 0.1 ug/ml erythromycin for 3 days by broth microdilution method
# Procedure, shortened: (§1)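 Clarithromycin MIC by broth microdilution following CLSI guidelines. Before testing, organisms were preincubated for 3 days in medium alone or in clarithromycin or erythromycin (0.01–1 μg/ml), long enough for at least two generations judged by turbidity increase. MICs were read on day 3 and again on extended incubation out to day 14.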
# [3] = tested on: Mycobacteroides abscessus; assay: Antimicrobial activity against Mycobacterium abscessus isolate MC723 at day 3 preincubated with 0.1 ug/ml erythromycin for 3 days by broth microdilution method; procedure, shortened: as §1
# [4] = tested on: Mycobacteroides abscessus; assay: Antimicrobial activity against Mycobacterium abscessus isolate MC719 at day 5 preincubated with 0.1 ug/ml for 3 days by broth microdilution method
# Procedure, shortened: (§2)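 Clinical M. abscessus isolates were preincubated for 3 days, either in medium alone or in clarithromycin or erythromycin at 0.01 to 1 μg/ml, allowing at least two generations of growth judged by turbidity. The clarithromycin MIC was then determined by CLSI-conforming broth microdilution, with plates read on day 3 and on extended incubation (days 5 to 14).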
# [5] = tested on: Mycolicibacterium smegmatis; assay: Antimicrobial activity against Mycobacterium smegmatis transformed with erm allele Mycobacterium abscessus isolate MC720 preincubated with 2 ug/ml erythromycin for 20 to 24 hrs by broth microdilution method
# [6] = tested on: Mycobacteroides abscessus; assay: Antimicrobial activity against Mycobacterium abscessus isolate MC958 at day 3 preincubated with 0.1 ug/ml erythromycin for 3 days by broth microdilution method
# Procedure, shortened: (§3)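 To test inducible resistance, cultures were preincubated for 3 days in clarithromycin or erythromycin, within 0.01–1 μg/ml. The period was set so cultures passed at least two generations, judged by turbidity increase. Clarithromycin MIC was then determined by CLSI-conforming broth microdilution and read on the stated day, from day 3 up to 14.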
# [7] = tested on: Mycobacteroides abscessus; assay: Antimicrobial activity against Mycobacterium abscessus isolate MC723 at day 14 preincubated with 0.1 ug/ml erythromycin for 3 days by broth microdilution method; procedure, shortened: as §1
# [8] = tested on: Mycobacteroides abscessus; assay: Antimicrobial activity against Mycobacterium abscessus isolate MC1082 at day 9 preincubated with 0.1 ug/ml erythromycin for 3 days by broth microdilution method
# Procedure, shortened: (§4)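 Clarithromycin MIC by CLSI-conforming broth microdilution. Before testing, cultures were preincubated for 3 days, either in medium alone or in clarithromycin or erythromycin (tested range 0.01–1 μg/ml). Preincubation ran for at least two generations, judged by turbidity increase. Plates were read on day 3 and on extended incubation at days 5 to 14.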
# [9] = tested on: Mycobacteroides abscessus; assay: Antimicrobial activity against Mycobacterium abscessus isolate MC1028 at day 9 preincubated with 0.1 ug/ml erythromycin for 3 days by broth microdilution method; procedure, shortened: as §4
# [10] = tested on: Mycobacteroides abscessus; assay: Antimicrobial activity against Mycobacterium abscessus isolate MC879 on day 10 by broth microdilution method; settings: isolate MC879, 240 h
# [11] = tested on: Mycobacteroides abscessus; assay: Antimicrobial activity against Mycobacterium abscessus isolate MC958 at day 7 by broth microdilution method; settings: isolate MC958, 168 h
# Procedure, shortened: (§5)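 Clarithromycin MIC by broth microdilution following CLSI guidelines. Organisms were preincubated […], for 3 days before the assay. This allowed at least two generations, judged by the rise in turbidity. The MIC was read at the stated day, with incubation extended from day 3 to as long as 14 days.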
# [12] = tested on: Mycobacteroides abscessus; assay: Antimicrobial activity against Mycobacterium abscessus isolate MC723 at day 3 by broth microdilution method; settings: isolate MC723, 72 h; procedure, shortened: as §1
# [13] = tested on: Mycobacteroides abscessus; assay: Antimicrobial activity against Mycobacterium abscessus isolate MC1028 at day 7 preincubated with 0.1 ug/ml erythromycin for 3 days by broth microdilution method; procedure, shortened: as §4
# [14] = tested on: Mycobacteroides abscessus; assay: Antimicrobial activity against Mycobacterium abscessus isolate MC719 at day 9 preincubated with 0.1 ug/ml for 3 days by broth microdilution method; procedure, shortened: as §1
# [15] = tested on: Mycobacteroides abscessus; assay: Antimicrobial activity against Mycobacterium abscessus isolate MC723 at day 9 by broth microdilution method; settings: isolate MC723, 216 h; procedure, shortened: as §1
# [16] = tested on: Mycobacteroides abscessus; assay: Antimicrobial activity against Mycobacterium abscessus isolate MC724 at day 5 preincubated with 0.1 ug/ml for 3 days by broth microdilution method; procedure, shortened: as §2
# [17] = tested on: Mycobacteroides abscessus; assay: Antimicrobial activity against Mycobacterium abscessus isolate MC720 at day 14 preincubated with 0.1 ug/ml for 3 days by broth microdilution method; procedure, shortened: as §1
# [18] = tested on: Mycobacteroides abscessus; assay: Antimicrobial activity against Mycobacterium abscessus isolate MC958 at day 3 by broth microdilution method; settings: isolate MC958, 72 h; procedure, shortened: as §5
# [19] = tested on: Mycobacteroides abscessus; assay: Antimicrobial activity against Mycobacterium abscessus isolate MC1028 at day 14 preincubated with 0.1 ug/ml for 3 days by broth microdilution method; procedure, shortened: as §4
# [20] = tested on: Mycobacteroides abscessus; assay: Antimicrobial activity against Mycobacterium abscessus isolate MC723 at day 9 preincubated with 0.1 ug/ml erythromycin for 3 days by broth microdilution method; procedure, shortened: as §1
# [21] = tested on: Mycobacteroides abscessus; assay: Antimicrobial activity against Mycobacterium abscessus isolate MC879-2 at day 7 preincubated with 0.1 ug/ml for 3 days by broth microdilution method
# [22] = tested on: Mycolicibacterium smegmatis; assay: Antimicrobial activity against Mycobacterium smegmatis transformed with erm allele Mycobacterium abscessus isolate MC1082 by broth microdilution method
# [23] = tested on: Mycobacteroides abscessus; assay: Antimicrobial activity against Mycobacterium abscessus isolate MC1082 at day 9 by broth microdilution method; settings: isolate MC1082, 216 h; procedure, shortened: as §4
# [24] = tested on: Mycobacteroides abscessus; assay: Antimicrobial activity against Mycobacterium abscessus isolate MC879 at day 3 preincubated with 0.1 ug/ml for 3 days by broth microdilution method; procedure, shortened: as §3
# [25] = tested on: Mycobacteroides abscessus; assay: Antimicrobial activity against Mycobacterium abscessus isolate MC719 at day 9 preincubated with 0.1 ug/ml erythromycin for 3 days by broth microdilution method; procedure, shortened: as §1
# [26] = tested on: Mycobacteroides abscessus; assay: Antimicrobial activity against Mycobacterium abscessus isolate MC1448 at day 3 preincubated with 0.1 ug/ml for 3 days by broth microdilution method; procedure, shortened: as §1
# [27] = tested on: Mycobacteroides abscessus; assay: Antimicrobial activity against Mycobacterium abscessus isolate MC1448 at day 7 preincubated with 0.1 ug/ml for 3 days by broth microdilution method; procedure, shortened: as §1
# [28] = tested on: Mycobacteroides abscessus; assay: Antimicrobial activity against Mycobacterium abscessus isolate MC958 at day 3 preincubated with 0.1 ug/ml for 3 days by broth microdilution method; procedure, shortened: as §3
# [29] = tested on: Mycobacteroides abscessus; assay: Antimicrobial activity against Mycobacterium abscessus isolate MAB30 at day 14 preincubated with 0.1 ug/ml erythromycin for 3 days by broth microdilution method; procedure, shortened: as §4
# [30] = tested on: Mycobacteroides abscessus; assay: Antimicrobial activity against Mycobacterium abscessus isolate MC723 at day 3 preincubated with 0.1 ug/ml for 3 days by broth microdilution method; procedure, shortened: as §1
# [31] = tested on: Mycobacteroides abscessus; assay: Antimicrobial activity against Mycobacterium abscessus isolate MC879 at day 9 preincubated with 0.1 ug/ml erythromycin for 3 days by broth microdilution method; procedure, shortened: as §3
# [32] = tested on: Mycobacteroides abscessus; assay: Antimicrobial activity against Mycobacterium abscessus isolate MAB30 at day 7 preincubated with 0.1 ug/ml for 3 days by broth microdilution method; procedure, shortened: as §4
# [33] = tested on: Mycobacteroides abscessus; assay: Antimicrobial activity against Mycobacterium abscessus isolate MC879 on day 14 by broth microdilution method; settings: isolate MC879, 336 h
# [34] = tested on: Mycobacteroides abscessus; assay: Antimicrobial activity against Mycobacterium abscessus isolate MC879-2 at day 3 preincubated with 0.1 ug/ml for 3 days by broth microdilution method
# [35] = tested on: Mycobacteroides abscessus; assay: Antimicrobial activity against Mycobacterium abscessus isolate MC879 at day 5 by broth microdilution method; settings: isolate MC879, 120 h; procedure, shortened: as §5
# [36] = tested on: Mycobacteroides abscessus; assay: Antimicrobial activity against Mycobacterium abscessus isolate MAB30 at day 5 preincubated with 0.1 ug/ml for 3 days by broth microdilution method; procedure, shortened: as §4
smiles,measurement,setting,value
CC[C@H]1OC(=O)[C@H](C)[C@@H](O[C@H]2C[C@@](C)(OC)[C@@H](O)[C@H](C)O2)[C@H](C)[C@@H](O[C@@H]2O[C@H](C)C[C@H](N(C)C)[C@H]2O)[C@](C)(OC)C[C@@H](C)C(=O)[C@H](C)[C@@H](O)[C@]1(C)O [CLARITHROMYCIN],MIC,[1],2 µg/mL
same,MIC,[2],> 32 µg/mL
same,MIC,[3],≤ 0.5 µg/mL
same,MIC,[4],4 µg/mL
same,MIC,[5],16 µg/mL
same,MIC,[6],≤ 0.5 µg/mL
same,MIC,[7],> 32 µg/mL
same,MIC,[8],≤ 0.5 µg/mL
same,MIC,[9],≤ 0.5 µg/mL
same,MIC,[10],32 µg/mL
same,MIC,[11],8 µg/mL
same,MIC,[12],≤ 0.5 µg/mL
same,MIC,[13],≤ 0.5 µg/mL
same,MIC,[14],> 32 µg/mL
same,MIC,[15],> 32 µg/mL
same,MIC,[16],4 µg/mL
same,MIC,[17],> 32 µg/mL
same,MIC,[18],≤ 0.5 µg/mL
same,MIC,[19],≤ 0.5 µg/mL
same,MIC,[20],> 32 µg/mL
same,MIC,[21],> 32 µg/mL
same,MIC,[22],≤ 0.5 µg/mL
same,MIC,[23],≤ 0.5 µg/mL
same,MIC,[24],≤ 0.5 µg/mL
same,MIC,[25],> 32 µg/mL
same,MIC,[26],> 32 µg/mL
same,MIC,[27],> 32 µg/mL
same,MIC,[28],≤ 0.5 µg/mL
same,MIC,[29],≤ 0.5 µg/mL
same,MIC,[30],≤ 0.5 µg/mL
same,MIC,[31],> 32 µg/mL
same,MIC,[32],≤ 0.5 µg/mL
same,MIC,[33],32 µg/mL
same,MIC,[34],> 32 µg/mL
same,MIC,[35],1 µg/mL
same,MIC,[36],≤ 0.5 µg/mL
